For orientation: Cmax means the highest concentration seen after dosing. Broadly, the AUC(0-inf) is total exposure, with the tail of the curve extrapolated. Read a low AUC(0-inf) as low exposure. Usually AUC(0-t) stands for the area under the concentration-time curve up to a stated or last time point. The term Tmax denotes the time from dosing to the highest level.

Consider two compounds from ChEMBL document CHEMBL3526035, “Role of the intestinal peptide transporter PEPT1 in oseltamivir absorption: in vitro and in vivo studies” (Drug Metab Dispos, 2012).

The nature of data set [1]: Cmax in adult fed Sprague-Dawley rat at 30 mg/kg, po administered as water solution by HPLC-tandem mass spectrometry. Also on record: dose 30 mg/kg, route oral. It counts as ADME, organism-based. Conditions: in vivo; call rule not given here. Put shortly: (§1)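 Adult cannulated Sprague-Dawley rats, fasted (from 6 h predose) or fed, dosed orally at 30 mg/kg (10 ml/kg), 3 per group. Serial jugular plasma with dichlorvos stabilisation, measured by LC-MS/MS. Cmax read graphically from the concentration-time profile.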

A short description of data set [2]: Drug uptake in CHOK1 cells at pH 6 by HPLC coupled with radiodetection analysis. As to conditions: chinese hamster, cho-k1, pH 6. It counts as ADME, cell-based, Cricetulus griseus.
A short description of data set [3]: Drug uptake in CHOK1 cells by HPLC coupled with radiodetection analysis in presence of KH and Hanks' balanced salt solution. Conditions: chinese hamster, cho-k1. It counts as ADME, cell-based, Cricetulus griseus.
A short description of data set [4]: AUC(0 to infinity) in adult fed Sprague-Dawley rat at 30 mg/kg, po administered as water solution by HPLC-tandem mass spectrometry. It counts as ADME, organism-based. Also on record: time infinity, dose 30 mg/kg, route oral. As to conditions: plasma. Put shortly:
(§2)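 Sprague-Dawley males, 7-8 weeks, 243-283 g, jugular-cannulated, 3 days' recovery; fed (chow ad libitum). Single oral dose of 30 mg/kg (free base) at 10 ml/kg; 3 rats/group. Jugular blood taken at 0.25-24 h into K2EDTA with dichlorvos, kept on ice. Plasma analysed by validated LC-MS/MS (0.1-500 μg/l). Noncompartmental analysis; AUC by linear trapezoid, AUC0-∞ extrapolated using λz.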

A short description of data set [5]: AUC(0 to 24 hrs) in adult fed Sprague-Dawley rat at 30 mg/kg, po administered as solution in bovine milk by HPLC-tandem mass spectrometry. Conditions: in vivo. Further details: time < 24 hr, dose 30 mg/kg, route oral. It counts as ADME, organism-based. The method, boiled down:
as §2

A short description of data set [6]: Tmax in juvenile fasted Sprague-Dawley rat at 30 mg/kg, po administered as water solution by HPLC-tandem mass spectrometry. Conditions: in vivo. Further details: dose 30 mg/kg, route oral. It counts as ADME, organism-based. The method, boiled down:
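Seven-day-old Sprague-Dawley pups, males and females, 15 per group, were gavaged with 30 mg/kg (10 ml/kg). Breast-fed pups stayed with their dams; fasted pups were removed from 8 h predose through 5 h. Cardiac blood was drawn under isoflurane at 0.25, 0.5, 1, 2 and 5 h (composite, n=3/time point), with dichlorvos added. Plasma was analyzed by HPLC-MS/MS and Tmax read graphically.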

For data set [7], the target named is T1, Solute carrier family 15 member 1 (Homo sapiens, UniProt P46059).
T1 sequence (P46059 whole entry): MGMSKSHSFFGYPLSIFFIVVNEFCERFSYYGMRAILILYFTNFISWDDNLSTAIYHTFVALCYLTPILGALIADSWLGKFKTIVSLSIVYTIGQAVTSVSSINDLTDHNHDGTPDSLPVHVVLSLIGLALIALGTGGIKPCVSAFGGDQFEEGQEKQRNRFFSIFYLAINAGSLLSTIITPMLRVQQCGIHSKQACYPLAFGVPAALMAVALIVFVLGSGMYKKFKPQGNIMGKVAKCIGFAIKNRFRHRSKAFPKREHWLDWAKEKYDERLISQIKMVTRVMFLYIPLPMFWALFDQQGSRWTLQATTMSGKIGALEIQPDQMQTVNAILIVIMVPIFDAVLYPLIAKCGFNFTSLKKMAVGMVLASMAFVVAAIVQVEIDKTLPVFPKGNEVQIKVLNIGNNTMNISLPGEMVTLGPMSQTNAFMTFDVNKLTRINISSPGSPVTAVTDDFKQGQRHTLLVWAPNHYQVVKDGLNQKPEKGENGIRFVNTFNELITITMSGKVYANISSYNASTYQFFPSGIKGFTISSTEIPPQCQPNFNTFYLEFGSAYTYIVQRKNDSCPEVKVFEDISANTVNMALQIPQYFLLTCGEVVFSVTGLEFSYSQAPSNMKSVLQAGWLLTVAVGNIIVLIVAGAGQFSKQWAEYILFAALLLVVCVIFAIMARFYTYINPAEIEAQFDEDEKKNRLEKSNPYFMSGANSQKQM
Briefly: Inhibition of human PEPT1 expressed in CHOK1 cells assessed as Gly-Sar uptake at 0.3 to 10 mM after 10 mins by HPLC coupled with radiodetection analysis. As to conditions: cho-k1, 10 min, 10000 µM. It counts as cell-based. The method, boiled down:
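Competition assay in CHO-PEPT1 cells: 2 µM [3H]Gly-Sar with oseltamivir or oseltamivir carboxylate at 0.3–10 mM, 10 min at 37°C, pH 6, KH/MES buffer. Tyr-Phe 0.5 mM served as positive control. Intracellular radioactivity was measured per mg protein. Three independent experiments.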

Data set [8] is described as follows: Cmax in adult fed Sprague-Dawley rat at 30 mg/kg, po administered as solution in bovine milk by HPLC-tandem mass spectrometry. It counts as ADME, organism-based. Also on record: dose 30 mg/kg, route oral. As to conditions: in vivo. Put shortly:
as §1

Data set [9] in a line: Cmax in healthy human at 150 mg, po administered as single dose by HPLC-tandem mass spectrometry under fed conditions. It counts as ADME, organism-based. Also on record: dose 150 mg, route oral. As to conditions: in vivo. Put shortly: (§3)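 Open-label crossover in 18 healthy volunteers (9 male, 9 female, mean age 26). Each received marketed oseltamivir 150 mg orally, once fasted from midnight and once after a high-fat, high-calorie breakfast, with a 7-10 day washout. Plasma and urine collected over 0-72 h and analysed by HPLC-MS/MS. AUC and Cmax compared after log transformation.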

The nature of data set [10]: AUC(0 to infinity) in healthy human at 150 mg, po administered as single dose by HPLC-tandem mass spectrometry under fasting conditions. It counts as ADME, organism-based. Also on record: dose 150 mg, route oral, time infinity. As to conditions: plasma. The method, boiled down: as §3
A short description of data set [11]: AUC(0 to 6 hrs) in adult fasted Sprague-Dawley rat at 30 mg/kg, po administered as solution in bovine milk by HPLC-tandem mass spectrometry. It counts as ADME, organism-based. Further details: time < 6 hr, dose 30 mg/kg, route oral. Conditions: in vivo. Put shortly:
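Adult male Sprague-Dawley rats (243-283 g), jugular-cannulated, fasted from 6 h before dosing through the 6-h study. Given 30 mg/kg orally (free base) at 10 ml/kg, n=3/group. Blood sampled at 0.25-6 h into K2EDTA with dichlorvos esterase inhibitor. Plasma assayed by LC-MS/MS (0.1-500 μg/l). Noncompartmental analysis: linear-trapezoid AUC; infinity extrapolation via log-linear terminal λz.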

Data set [12] in a line: AUC(0 to 24 hrs) in healthy human at 150 mg, po administered as single dose by HPLC-tandem mass spectrometry under fed conditions. Also on record: time < 24 hr, dose 150 mg, route oral. It counts as ADME, organism-based. Conditions: plasma. The method, boiled down:
as §3

Data set [13] in a line: AUC(0 to infinity) in adult fed Sprague-Dawley rat at 30 mg/kg, po administered as 125 mM aqueous Gly-Sar solution by HPLC-tandem mass spectrometry. As to conditions: plasma. It counts as ADME, organism-based. Also on record: time infinity, dose 30 mg/kg, route oral. The method, boiled down: as §2
Data set [14] in a line: AUC(0 to 5 hrs) in juvenile fasted Sprague-Dawley rat at 30 mg/kg, po administered as solution in bovine milk by HPLC-tandem mass spectrometry. It counts as ADME, organism-based. Also on record: time < 5 hr, dose 30 mg/kg, route oral. Conditions: in vivo. The method, boiled down:
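7-day-old Sprague-Dawley pups (9.7-18.9 g, both sexes), 15 per group. Given 30 mg/kg by oral gavage (10 ml/kg); breast-fed pups stayed with dams, fasted pups were removed 8 h before dosing. Blood taken by cardiac puncture under isoflurane at 0.25, 0.5, 1, 2 and 5 h, n=3 per time point (composite design). Dichlorvos-treated plasma assayed by LC-MS/MS; AUC0-5h by noncompartmental analysis.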

Data set [15] is described as follows: AUC(0 to 6 hrs) in adult fed Sprague-Dawley rat at 30 mg/kg, po administered as 125 mM aqueous Gly-Sar solution by HPLC-tandem mass spectrometry. It counts as ADME, organism-based. Also on record: time < 6 hr, dose 30 mg/kg, route oral. As to conditions: plasma. Put shortly: as §2
Data set [16] can be described thus: Renal clearance in healthy human at 150 mg, po administered as single dose by HPLC-tandem mass spectrometry under fasting conditions. It counts as ADME, organism-based, Kidney. Conditions: in vivo. Put shortly: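 Open-label crossover food-effect study in 18 healthy volunteers (9 male, 9 female, mean age 26). Each received a single 150 mg oral dose of the marketed formulation, once fasting from midnight and once after a high-fat, high-calorie breakfast, separated by a 7–10 day washout. Plasma and urine were collected over 0–72 h and assayed by HPLC-MS/MS for oseltamivir and carboxylate.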

For `CCC(CC)O[C@@H]1C=C(C(=O)O)C[C@H](N)[C@H]1NC(C)=O` [OSELTAMIVIR CARBOXYLATE], the highest concentration (Cmax) in data set [1] was 1110 ng/mL; in [8], 1310 ng/mL; in data set [9], 441 ng/mL. The Drug uptake entry in [2] and in data set [3] was “Active” throughout. Further, the AUC(0-inf) in data set [4] turned out to be 5290 ng·h/mL; in data set [10], 6220 ng·h/mL; in data set [13] it was 4870 ng·h/mL. Further, the AUC(0-t) at 24 h in data set [5] worked out at 6330 ng·h/mL; in data set [12] it was 5060 ng·h/mL. For the same compound, the Tmax in data set [6] worked out at 2 h. Moreover, the “inhibition (INH)” value in [7] is given as “Not Active”. Further, the AUC(0-t) at 6 h in [11] came to 5810 ng·h/mL; in data set [15], 2960 ng·h/mL. The AUC(0-t) at 5 h in data set [14] was 9260 ng·h/mL. Besides, the CL renal in data set [16] is 223 mL/min.

Take `CCOC(=O)C1=C[C@@H](OC(CC)CC)[C@H](NC(C)=O)[C@@H](N)C1` [OSELTAMIVIR]: the figures for the Cmax in data set [1], in [8] and in [9] were 1270 ng/mL, 1430 ng/mL and 101 ng/mL, respectively. Moreover, the Drug uptake result in data set [2] and in data set [3] was “Active” each time. Further, the AUC(0-inf) turned out to be 2510 ng·h/mL in [4], 244 ng·h/mL in [10] and 2840 ng·h/mL in data set [13]. Besides, the figures for the AUC(0-t) at 24 h in data set [5] and in data set [12] were 2800 ng·h/mL and 280 ng·h/mL, respectively. The Tmax in [6] came to 0.5 h. In addition, in [7], the “inhibition (INH)” value is listed as “Not Active”. For the same compound, the AUC(0-t) at 6 h was 3010 ng·h/mL in [11] and 2280 ng·h/mL in data set [15]. Besides, the AUC(0-t) at 5 h in data set [14] was 26900 ng·h/mL. The CL renal in data set [16] is 340 mL/min.
